This passage reports Activity, GI50 and Ratio results from ChEMBL document CHEMBL3351507, “11H-Pyrido[3',2':4,5]pyrrolo[3,2-c]cinnoline and pyrido[3',2':4,5]pyrrolo[1,2-c][1,2,3]benzotriazine: two new ring systems with antitumor activity” (2014).

For assay [1], the target named is T1, DNA topoisomerase 1 (Homo sapiens) (UniProt P11387).
T1 sequence (whole entry): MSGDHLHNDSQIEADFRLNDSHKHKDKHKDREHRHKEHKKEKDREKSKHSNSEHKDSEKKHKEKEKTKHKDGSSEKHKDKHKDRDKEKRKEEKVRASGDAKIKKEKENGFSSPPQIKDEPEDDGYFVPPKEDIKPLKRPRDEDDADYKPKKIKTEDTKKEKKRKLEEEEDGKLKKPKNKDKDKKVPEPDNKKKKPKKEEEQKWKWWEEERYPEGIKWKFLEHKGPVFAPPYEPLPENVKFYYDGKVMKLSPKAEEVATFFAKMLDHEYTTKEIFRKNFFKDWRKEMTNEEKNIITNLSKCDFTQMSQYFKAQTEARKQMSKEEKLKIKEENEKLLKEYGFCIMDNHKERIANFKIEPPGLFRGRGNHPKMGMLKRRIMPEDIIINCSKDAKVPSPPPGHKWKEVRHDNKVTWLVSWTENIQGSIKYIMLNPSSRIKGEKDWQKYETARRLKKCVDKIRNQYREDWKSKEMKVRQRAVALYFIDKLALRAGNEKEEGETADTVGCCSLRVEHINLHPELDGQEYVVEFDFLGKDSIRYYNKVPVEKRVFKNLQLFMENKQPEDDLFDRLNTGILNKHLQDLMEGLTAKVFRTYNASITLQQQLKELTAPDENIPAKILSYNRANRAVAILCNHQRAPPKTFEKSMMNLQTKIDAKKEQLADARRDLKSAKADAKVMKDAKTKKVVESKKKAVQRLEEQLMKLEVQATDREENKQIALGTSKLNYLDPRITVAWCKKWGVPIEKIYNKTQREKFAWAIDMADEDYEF
Nature of the assay: Inhibition of human DNA topoisomerase 1-mediated DNA single strand cleavage at 5 to 100 uM after 30 mins by agarose gel electrophoresis relative to untreated control. An outline of the steps:
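Reactions were set up as for relaxation: human topoisomerase I, 0.250 µg pBR322, compound 5-100 µM, 37 °C for 30 min, stopped with SDS/proteinase K. Samples were run on 0.8% agarose containing 0.5 µg/mL ethidium bromide, then destained in water, so that cleaved/nicked DNA could be detected under UV.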

Assay [2] has as its system CCRF-CEM. Nature of the assay: Cytotoxicity against human vinblastin-resistant CEM cells assessed as growth inhibition after 72 hrs by MTT assay. It is filed as functional. The method in brief: (§1)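 CEMVbl-100 (vinblastine-selected CEM) was grown in RPMI-1640 with 0.1 µg/mL vinblastine. LoVoDoxo was grown in HAM's F12 with 0.1 µg/mL doxorubicin; parental CEM and LoVo were grown without drug. Media had 10% FBS. 5x10^3 cells were seeded, preincubated 24 h at 37 °C, then exposed 72 h to compound (DMSO <1%). Read-out was MTT; GI50 came from dose-response curves of ≥3 experiments. RI = GI50 resistant / GI50 parental.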

Assay [3] concerns CCRF-CEM. Nature of the assay: Resistance index, ratio of GI50 for human vinblastin-resistant CEM cells to GI50 for human CEM cells. Format: functional. An outline of the steps: as §1
The test system of assay [4] is CCRF-CEM. The assay can be described thus: Cytotoxicity against human CEM cells assessed as growth inhibition after 72 hrs by MTT assay. Format: functional. The method in brief:
(§2)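 Cells were grown in medium with 10% heat-inactivated FBS plus penicillin/streptomycin: RPMI-1640 for Jurkat and CEM, DMEM for A-431, HAM's F12 for LoVo. The doxorubicin-resistant LoVo subclone was kept with 0.1 µg/mL doxorubicin. Cells were seeded at 5x10^3 per well and pre-incubated 24 h at 37 °C.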

In assay [5] the test system is LoVo. The assay can be described thus: Cytotoxicity against human LoVo cells assessed as growth inhibition after 72 hrs by MTT assay. It is filed as functional. The method in brief: as §2
Assay [6] can be described thus: Cytotoxicity against human LoVo/DX cells assessed as growth inhibition after 72 hrs by MTT assay. It is filed as functional. An outline of the steps:
as §2

Assay [7] concerns LoVo. Nature of the assay: Resistance index, ratio of GI50 for human LoVo/DX cells to GI50 for human LoVo cells. It is filed as functional. An outline of the steps: as §1

Activity calls are given as the source filed them. No cut-off for these calls is given here.

Turning to `CC[C@@]1(O)C(=O)OCc2c1cc1n(c2=O)Cc2cc3ccccc3nc2-1`, the result in assay [1] was Active.
Take `CC[C@]1(O)C[C@@H]2CN(CCc3c([nH]c4ccccc34)[C@@](C(=O)OC)(c3cc4c(cc3OC)N(C)[C@H]3[C@@](O)(C(=O)OC)[C@H](OC(C)=O)[C@]5(CC)C=CCN6CC[C@]43[C@@H]65)C2)C1` [VINBLASTINE]: the GI50 is 210 nM in the assay on CCRF-CEM [2] and 4 nM in the assay on CCRF-CEM [4]. Moreover, the Ratio with CCRF-CEM [3] is 525.
On to `COc1cccc2c1C(=O)c1c(O)c3c(c(O)c1C2=O)C[C@@](O)(C(=O)CO)C[C@@H]3O[C@H]1C[C@H](N)[C@H](O)[C@H](C)O1` [DOXORUBICIN], for which the concentration for 50% growth inhibition (GI50) in the assay with LoVo [5] is 120 nM; in assay [6], 13500 nM. In addition, the Ratio in the assay with LoVo [7] is on record as 112.5.
